Active and inactive are the calls of the source. The calls are words filed in the database; no cut-off is given here. Numbered stars: 1 amine (or outer) side, 2 acyl side, 3 side chain; on linkers, the order of the positions; unused ones are H or OH. Bridge positions count the residues as written; N and C are the ends. Square brackets hold non-standard residues; d marks the D form. Peptide text beside a SMILES is read from it. I, II: the chains in the order shown. ξ: configuration not given here. Gly(N(CH2)2(3-indolyl)) = O=C(O)CNCCc1c[nH]c2ccccc12; Gly(N-piperonyl) = O=C(O)CNCc1ccc2c(c1)OCO2; X1 = CC(c1ccccc1)N(CC(=O)[*:2])[*:1]; NFurfurylGly = O=C(O)CNCc1ccco1; NAllylGly = C=CCNCC(=O)O; Nleu = CC(C)CNCC(=O)O; Nlys = NCCCCNCC(=O)O; ξK = NCCCCC(N)C(=O)O; Ahx = NCCCCCC(=O)O; Nme = COCCNCC(=O)O; βAla = NCCC(=O)O
Columns and labels:
[1] = biological target: T1, Vascular endothelial growth factor receptor 2 (Homo sapiens, UniProt P35968); test: Binding affinity to human recombinant VEGFR2 extracellular domain by ELISA like binding assay
T1 sequence (P35968 whole entry, the tested form may be a part): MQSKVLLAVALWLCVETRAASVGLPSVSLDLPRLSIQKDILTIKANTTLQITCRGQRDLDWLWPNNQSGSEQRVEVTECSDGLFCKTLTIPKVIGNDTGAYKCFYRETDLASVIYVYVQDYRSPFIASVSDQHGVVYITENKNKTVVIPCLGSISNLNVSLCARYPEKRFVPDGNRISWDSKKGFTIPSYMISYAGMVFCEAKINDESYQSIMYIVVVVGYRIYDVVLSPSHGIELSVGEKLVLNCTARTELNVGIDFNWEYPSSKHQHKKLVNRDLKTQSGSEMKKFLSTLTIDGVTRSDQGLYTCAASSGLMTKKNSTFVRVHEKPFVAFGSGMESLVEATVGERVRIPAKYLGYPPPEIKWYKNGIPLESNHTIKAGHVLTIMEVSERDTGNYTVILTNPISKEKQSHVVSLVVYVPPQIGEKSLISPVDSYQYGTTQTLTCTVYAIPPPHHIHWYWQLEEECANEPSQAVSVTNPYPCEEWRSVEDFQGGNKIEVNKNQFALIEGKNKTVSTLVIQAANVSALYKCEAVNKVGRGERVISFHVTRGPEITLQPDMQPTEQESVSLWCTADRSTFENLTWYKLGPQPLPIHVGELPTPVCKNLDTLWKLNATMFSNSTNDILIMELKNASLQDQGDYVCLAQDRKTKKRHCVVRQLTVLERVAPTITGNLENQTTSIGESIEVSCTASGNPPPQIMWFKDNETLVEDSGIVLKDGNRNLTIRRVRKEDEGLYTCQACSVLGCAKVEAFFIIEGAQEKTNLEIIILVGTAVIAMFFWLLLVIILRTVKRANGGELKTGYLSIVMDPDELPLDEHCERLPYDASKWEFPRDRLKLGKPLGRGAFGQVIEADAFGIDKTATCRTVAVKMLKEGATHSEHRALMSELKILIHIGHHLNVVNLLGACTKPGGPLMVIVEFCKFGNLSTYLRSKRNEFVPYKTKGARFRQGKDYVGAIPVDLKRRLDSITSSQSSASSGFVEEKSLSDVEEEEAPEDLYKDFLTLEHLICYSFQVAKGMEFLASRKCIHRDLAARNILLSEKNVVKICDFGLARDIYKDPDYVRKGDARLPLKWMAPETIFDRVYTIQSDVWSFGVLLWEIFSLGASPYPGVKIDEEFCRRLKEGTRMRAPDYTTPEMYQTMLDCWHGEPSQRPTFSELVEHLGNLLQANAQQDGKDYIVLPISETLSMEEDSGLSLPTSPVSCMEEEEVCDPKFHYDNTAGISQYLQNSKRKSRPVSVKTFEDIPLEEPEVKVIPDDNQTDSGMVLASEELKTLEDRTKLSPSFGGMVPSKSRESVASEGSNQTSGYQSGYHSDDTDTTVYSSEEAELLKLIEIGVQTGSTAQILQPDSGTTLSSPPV
How it was run: (§1)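 Plates coated overnight at 4 °C with recombinant human VEGFR ECD at 1 µg/mL in carbonate buffer pH 9.5, then washed and blocked. Serial dilutions of FITC-labelled peptoid in blocking buffer or TBST were added for 1 h at room temperature. After five PBS washes, retained fluorescence was read at 520 nm. KD was taken from the titration.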

[2] = biological target: Vascular endothelial growth factor receptor 1 (Homo sapiens) (UniProt P17948); test: Binding affinity to human recombinant VEGFR1 extracellular domain by ELISA like binding assay; how it was run: as §1
Sequence of Vascular endothelial growth factor receptor 1 (Homo sapiens) (P17948 whole entry, the tested form may be a part): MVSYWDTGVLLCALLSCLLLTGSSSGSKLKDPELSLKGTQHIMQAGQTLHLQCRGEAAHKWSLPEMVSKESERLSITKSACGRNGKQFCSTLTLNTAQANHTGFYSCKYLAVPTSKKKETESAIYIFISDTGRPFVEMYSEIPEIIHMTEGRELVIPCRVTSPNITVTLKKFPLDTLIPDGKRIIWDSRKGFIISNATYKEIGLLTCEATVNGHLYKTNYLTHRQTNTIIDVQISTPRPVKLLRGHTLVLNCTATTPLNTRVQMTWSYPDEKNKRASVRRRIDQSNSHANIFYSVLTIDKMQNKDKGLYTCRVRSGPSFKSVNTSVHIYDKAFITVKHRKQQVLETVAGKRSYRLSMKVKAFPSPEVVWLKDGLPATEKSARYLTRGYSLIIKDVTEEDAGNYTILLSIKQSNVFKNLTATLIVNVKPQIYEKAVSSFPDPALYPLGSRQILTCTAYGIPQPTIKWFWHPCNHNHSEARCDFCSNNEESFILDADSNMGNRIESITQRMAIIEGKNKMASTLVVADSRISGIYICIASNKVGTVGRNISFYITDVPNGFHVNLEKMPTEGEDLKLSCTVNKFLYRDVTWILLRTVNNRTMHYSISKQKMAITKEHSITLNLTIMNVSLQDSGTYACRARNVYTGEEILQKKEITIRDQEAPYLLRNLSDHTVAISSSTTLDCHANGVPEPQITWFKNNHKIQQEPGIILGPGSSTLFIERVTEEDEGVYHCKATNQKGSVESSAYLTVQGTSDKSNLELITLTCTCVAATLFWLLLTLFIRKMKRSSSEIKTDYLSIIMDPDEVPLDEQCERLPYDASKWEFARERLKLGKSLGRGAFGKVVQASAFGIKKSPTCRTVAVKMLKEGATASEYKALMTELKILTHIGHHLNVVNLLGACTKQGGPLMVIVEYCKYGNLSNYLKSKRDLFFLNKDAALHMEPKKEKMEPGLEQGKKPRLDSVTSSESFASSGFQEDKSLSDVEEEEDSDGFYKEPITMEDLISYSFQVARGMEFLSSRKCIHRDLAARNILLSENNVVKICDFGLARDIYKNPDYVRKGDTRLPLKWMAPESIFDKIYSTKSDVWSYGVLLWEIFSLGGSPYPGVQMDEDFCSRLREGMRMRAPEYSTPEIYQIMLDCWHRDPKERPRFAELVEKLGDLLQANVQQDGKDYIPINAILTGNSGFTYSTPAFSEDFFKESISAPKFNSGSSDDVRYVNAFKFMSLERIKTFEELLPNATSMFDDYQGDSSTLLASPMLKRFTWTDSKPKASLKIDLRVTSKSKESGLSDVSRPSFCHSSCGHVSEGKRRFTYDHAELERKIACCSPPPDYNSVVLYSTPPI

[3] = biological target: Vascular endothelial growth factor receptor 1 (Homo sapiens) (UniProt P17948); test: Binding affinity to human recombinant VEGFR1(1-3) N terminal domain by ELISA like binding assay; how it was run: as §1
[4] = biological target: T1, Vascular endothelial growth factor receptor 2; test: Displacement of GU40C-FITC form human recombinant VEGFR2 extracellular domain by ELISA like binding assay
[5] = biological target: T1, Vascular endothelial growth factor receptor 2; test: Displacement of fluorescein-labeled GU40C4 from human recombinant VEGFR2 extracellular domain by ELISA like binding assay

CC(C)CN(CC(=O)N(CCCCN)CC(=O)N(CCCCN)CC(N)=O)C(=O)CN(CCCCN)C(=O)CN(CC(C)C)C(=O)CN(CCCCN)C(=O)CN(Cc1ccco1)C(=O)CN(CCCCN)C(=O)CNCCc1c[nH]c2ccccc12 (H-[Gly(N(CH2)2(3-indolyl))][Nlys][NFurfurylGly][Nlys][Nleu][Nlys][Nleu][Nlys][Nlys]-NH2)
Kd [1]: 1 µM
Activity [2]: Active
Activity [3]: Active
Activity [4]: Active

C=CCN(CC(=O)N(CCc1c[nH]c2ccccc12)CC(=O)N(CCCCN)CC(=O)N(CC(=O)N(CCCCN)CC(=O)N(CCCCN)CC(N)=O)CC(C)C)C(=O)CN(CC(C)C)C(=O)CN(CCOC)C(=O)CNCCCCN (H-[Nlys][Nme][Nleu][NAllylGly][Gly(N(CH2)2(3-indolyl))][Nlys][Nleu][Nlys][Nlys]-NH2)
Activity [1]: Active
Activity [2]: Active
Activity [3]: Active
Activity [4]: Active

CC(C)CN(CC(=O)N(CCCCN)CC(=O)N(CC(=O)N(CC(=O)N(CCCCN)CC(=O)N(CC(=O)N(CCCCN)CC(=O)N(CCCCN)CC(N)=O)CC(C)C)Cc1ccc2c(c1)OCO2)C(C)c1ccccc1)C(=O)CNCCCCN (configuration not stated) (H-[Nlys][Nleu][Nlys][X1][Gly(N-piperonyl)][Nlys][Nleu][Nlys][Nlys]-NH2)
Kd [1]: 1 µM
Activity [2]: Active
Activity [3]: Active
Activity [4]: Active

C=CCN(CC(=O)N(CC(=O)N(CCCCN)CC(=O)N(CCCCN)CC(N)=O)CC(C)C)C(=O)CN(CC(C)C)C(=O)CN(Cc1ccc2c(c1)OCO2)C(=O)CN(CCc1c[nH]c2ccccc12)C(=O)CN(CCCCN)C(=O)CNCCCCN (H-[Nlys][Nlys][Gly(N(CH2)2(3-indolyl))][Gly(N-piperonyl)][Nleu][NAllylGly][Nleu][Nlys][Nlys]-NH2)
Activity [1]: Active
Activity [2]: Active
Activity [3]: Active
Activity [4]: Active

CC(C)CN(CC(=O)N(CCCCN)CC(=O)N(CC(=O)N(CC(=O)N(CCCCN)CC(=O)N(CC(=O)N(CCCCN)CC(=O)N(CCCCN)CC(=O)NCCCCCC(=O)NCCC(=O)NC(CCCCNC(=O)CN(CCCCN)C(=O)CN(CCCCN)C(=O)CN(CC(C)C)C(=O)CN(CCCCN)C(=O)CN(Cc1ccc2c(c1)OCO2)C(=O)CN(C(=O)CN(CCCCN)C(=O)CN(CC(C)C)C(=O)CNCCCCN)C(C)c1ccccc1)C(N)=O)CC(C)C)Cc1ccc2c(c1)OCO2)C(C)c1ccccc1)C(=O)CNCCCCN (configuration not stated) (I: H-[Nlys][Nleu][Nlys][X1][Gly(N-piperonyl)][Nlys][Nleu][Nlys][Nlys][Ahx][βAla][ξK]-NH2 / II: H-[Nlys][Nleu][Nlys][X1][Gly(N-piperonyl)][Nlys][Nleu][Nlys][Nlys]; amide I:12-II:C)
Activity [5]: Active
Activity [1]: Active

CC(C)CN(CC(=O)N(CCCCN)CC(=O)N(CCCCN)CC(N)=O)C(=O)CN(CCCCN)C(=O)CN(Cc1ccc2c(c1)OCO2)C(=O)CN(CCCCN)C(=O)CN(CC(C)C)C(=O)CN(Cc1ccc2c(c1)OCO2)C(=O)CNCCCCN (H-[Nlys][Gly(N-piperonyl)][Nleu][Nlys][Gly(N-piperonyl)][Nlys][Nleu][Nlys][Nlys]-NH2)
Activity [1]: Active
Activity [2]: Active
Activity [3]: Active
Activity [4]: Active

From ChEMBL document CHEMBL1150420, “A peptoid antagonist of VEGF receptor 2 recognizes a 'hotspot' in the extracellular domain distinct from the hormone-binding site” (Bioorg Med Chem, 2008)
